The text below walks through data of ChEMBL document CHEMBL1255544, “Synthesis and evaluation of novel chloropyrrole molecules designed by molecular hybridization of common pharmacophores as potential antimicrobial agents” (2010).

In test [1] the test system is Candida albicans. Put plainly: Antimicrobial activity against Candida albicans after 48 hrs by broth dilution method. Format: functional. The essentials:
(§1)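 MIC by broth dilution: the lowest concentration (highest dilution) that arrested bacterial or fungal growth. Strains were E. coli ATCC-25922, S. aureus ATCC-25923, P. aeruginosa ATCC-27853 and C. albicans.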
A general note: Dilution methods test growth across graded concentrations, often in twofold steps.

Test [2] deals with Staphylococcus aureus. Put plainly: Antimicrobial activity against Staphylococcus aureus ATCC 25923 after 24 hrs by disk diffusion method. Format: functional. The essentials:
(§2)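 Zone of inhibition by disc diffusion against E. coli ATCC-25922, S. aureus ATCC-25923, P. aeruginosa ATCC-27853 and recultured Klebsiella pneumoniae.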
On the technique in general: In agar diffusion tests the substance spreads into inoculated agar from a disc or well.

For test [3], the system named is Pseudomonas aeruginosa. Put plainly: Antimicrobial activity against Pseudomonas aeruginosa ATCC 27853 after 24 hrs by broth dilution method. It is filed as functional. The settings on record: ATCC 27853, 24 h. The essentials: as §1
Test [4] deals with Klebsiella pneumoniae. Put plainly: Antimicrobial activity against Klebsiella pneumoniae after 24 hrs by disk diffusion method. Format: functional. The essentials:
as §2

The test system of test [5] is Pseudomonas aeruginosa. Put plainly: Antimicrobial activity against Pseudomonas aeruginosa ATCC 27853 after 24 hrs by disk diffusion method. It is filed as functional. The essentials:
as §2

Test [6] has as its system Escherichia coli. Put plainly: Antimicrobial activity against Escherichia coli ATCC […] after 24 hrs by disk diffusion method. It is filed as functional. The essentials: as §2
The subject of test [7] is Staphylococcus aureus. Description: Antimicrobial activity against Staphylococcus aureus ATCC 25923 after 24 hrs by broth dilution method. The settings on record: ATCC 25923, 24 h. It is filed as functional. The essentials: as §1
The subject of test [8] is Candida albicans. Put plainly: Antimicrobial activity against Candida albicans after 48 hrs by agar dilution method. Format: functional. The essentials: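 Candida albicans tested by agar dilution, with compounds in DMSO.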
For orientation: In agar dilution the substance is mixed into plates at graded concentrations.

Test [9] relates to Escherichia coli. Description: Antimicrobial activity against Escherichia coli ATCC […] after 24 hrs by broth dilution method. Format: functional. The essentials: as §1
Test [10] relates to Klebsiella pneumoniae. Put plainly: Antimicrobial activity against Klebsiella pneumoniae at 100 ug/ml after 24 hrs by broth dilution method. Format: functional, organism-based.

The structures appear in SMILES notation. Converted amounts (≈) assume the structure as drawn. The source made the active and inactive calls. The calls are words filed in the database; no cut-off is given here.

Turning to `CN(C)c1ccc(/C=N/NC(=O)c2cc(Cl)c(Cl)[nH]2)cc1`, the MIC was 12.5 µg/mL (≈ 38.4 µM) in the test with Candida albicans [1], 25 µg/mL (≈ 76.9 µM) in the test on Pseudomonas aeruginosa [3], 12.5 µg/mL (≈ 38.4 µM) against Staphylococcus aureus [7] and 6.25 µg/mL (≈ 19.2 µM) in the test with Escherichia coli [9]. The “diameter of the inhibition zone (DIZ)” value with Staphylococcus aureus [2] turned out to be 15 mm; in the test with Klebsiella pneumoniae [4], 12 mm; in the test on Pseudomonas aeruginosa [5], 15 mm; in the test on Escherichia coli [6], 22 mm; in the test with Candida albicans [8], 22 mm.

Take `O=C(/C=C/c1ccc(Cl)cc1)c1cc(Cl)c[nH]1`: the MIC was 50 µg/mL (≈ 188 µM) with Candida albicans [1], 100 µg/mL (≈ 376 µM) in the test on Pseudomonas aeruginosa [3], 12.5 µg/mL (≈ 47 µM) in the test with Staphylococcus aureus [7] and 25 µg/mL (≈ 93.9 µM) in the test with Escherichia coli [9]. Besides, the “diameter of the inhibition zone (DIZ)” value was found to be 16 mm in the test on Staphylococcus aureus [2], 16 mm with Pseudomonas aeruginosa [5], 12 mm in the test on Escherichia coli [6] and 13 mm in the test on Candida albicans [8]. In addition, the result with Klebsiella pneumoniae [10] was inactive.

As for `O=C(N/N=C/c1ccc(Cl)cc1)c1cc(Cl)c[nH]1`, the minimum inhibitory concentration (MIC) against Candida albicans [1] was 25 µg/mL (≈ 88.6 µM); in the test with Pseudomonas aeruginosa [3] it was 100 µg/mL (≈ 354 µM); against Staphylococcus aureus [7], 3.12 µg/mL (≈ 11.1 µM); against Escherichia coli [9], 12.5 µg/mL (≈ 44.3 µM). Besides, the “diameter of the inhibition zone (DIZ)” value with Staphylococcus aureus [2] is 26 mm; in the test with Pseudomonas aeruginosa [5], 15 mm; in the test on Escherichia coli [6], 16 mm; in the test with Candida albicans [8], 17 mm. Moreover, the outcome in the test with Klebsiella pneumoniae [10] was inactive.

Consider `O=C(N/N=C/c1ccccc1)c1cc(Cl)c[nH]1`, for which the MIC is 25 µg/mL (≈ 101 µM) with Candida albicans [1], 100 µg/mL (≈ 404 µM) in the test with Pseudomonas aeruginosa [3], 12.5 µg/mL (≈ 50.5 µM) with Staphylococcus aureus [7] and 12.5 µg/mL (≈ 50.5 µM) with Escherichia coli [9]. In addition, the “diameter of the inhibition zone (DIZ)” value turned out to be 17 mm with Staphylococcus aureus [2], 14 mm in the test with Pseudomonas aeruginosa [5], 14 mm with Escherichia coli [6] and 20 mm in the test on Candida albicans [8]. In addition, in the test on Klebsiella pneumoniae [10], the outcome was inactive.

On to `COc1ccc(OC)c(/C=N/NC(=O)c2cc(Cl)c[nH]2)c1`, for which the MIC with Candida albicans [1] turned out to be 25 µg/mL (≈ 81.2 µM); in the test with Pseudomonas aeruginosa [3], 100 µg/mL (≈ 325 µM); against Staphylococcus aureus [7], 6.25 µg/mL (≈ 20.3 µM); against Escherichia coli [9], 12.5 µg/mL (≈ 40.6 µM). Besides, the “diameter of the inhibition zone (DIZ)” value with Staphylococcus aureus [2] was 20 mm; with Pseudomonas aeruginosa [5] it was 15 mm; with Escherichia coli [6] it was 15 mm; in the test on Candida albicans [8], 13 mm. In the test with Klebsiella pneumoniae [10], the outcome was inactive.

As to `COc1ccc(/C=N/NC(=O)c2cc(Cl)c(Cl)[nH]2)cc1OC`, the MIC against Candida albicans [1] is 12.5 µg/mL (≈ 36.5 µM); in the test with Pseudomonas aeruginosa [3], 12.5 µg/mL (≈ 36.5 µM); with Staphylococcus aureus [7] it was 1.56 µg/mL (≈ 4.56 µM); against Escherichia coli [9] it was 3.12 µg/mL (≈ 9.13 µM). For the same molecule, the “diameter of the inhibition zone (DIZ)” value in the test with Staphylococcus aureus [2] turned out to be 25 mm; in the test with Klebsiella pneumoniae [4], 17 mm; with Pseudomonas aeruginosa [5], 18 mm; in the test on Escherichia coli [6], 20 mm; in the test on Candida albicans [8] it was 24 mm.

In the case of `O=C(N/N=C/c1c(O)cccc1O)c1cc(Cl)c[nH]1`, the MIC stood at 25 µg/mL (≈ 89.4 µM) in the test on Candida albicans [1], 50 µg/mL (≈ 179 µM) in the test with Pseudomonas aeruginosa [3], 3.12 µg/mL (≈ 11.2 µM) in the test with Staphylococcus aureus [7] and 6.25 µg/mL (≈ 22.3 µM) with Escherichia coli [9]. In addition, the “diameter of the inhibition zone (DIZ)” value in the test on Staphylococcus aureus [2] is given as 24 mm; with Pseudomonas aeruginosa [5] it was 14 mm; with Escherichia coli [6], 21 mm; in the test with Candida albicans [8], 18 mm. Besides, the outcome with Klebsiella pneumoniae [10] was inactive.

For `O=C(N/N=C/c1ccc(Cl)cc1)c1cc(Cl)c(Cl)[nH]1`, the MIC was 12.5 µg/mL (≈ 39.5 µM) in the test on Candida albicans [1], 25 µg/mL (≈ 79 µM) against Pseudomonas aeruginosa [3], 1.56 µg/mL (≈ 4.93 µM) in the test with Staphylococcus aureus [7] and 3.12 µg/mL (≈ 9.87 µM) in the test with Escherichia coli [9]. In addition, the “diameter of the inhibition zone (DIZ)” value in the test on Staphylococcus aureus [2] is 24 mm; in the test on Klebsiella pneumoniae [4] it was 20 mm; in the test with Pseudomonas aeruginosa [5] it was 16 mm; in the test on Escherichia coli [6], 22 mm; in the test with Candida albicans [8], 20 mm.

Turning to `O=C(/C=C/c1ccco1)c1cc(Cl)c[nH]1`, the MIC with Candida albicans [1] is 50 µg/mL (≈ 226 µM); with Pseudomonas aeruginosa [3], 25 µg/mL (≈ 113 µM); against Staphylococcus aureus [7], 12.5 µg/mL (≈ 56.4 µM); in the test on Escherichia coli [9], 12.5 µg/mL (≈ 56.4 µM). The “diameter of the inhibition zone (DIZ)” value came to 22 mm in the test with Staphylococcus aureus [2], 17 mm in the test with Pseudomonas aeruginosa [5], 20 mm with Escherichia coli [6] and 18 mm in the test on Candida albicans [8]. Moreover, the outcome in the test on Klebsiella pneumoniae [10] was inactive.

A word on the MIC: it is the lowest concentration found to suppress growth. High values mean weaker potency, low ones greater potency.
